The values that follow come from ChEMBL document CHEMBL4118021, “Studies of TAK1-centered polypharmacology with novel covalent TAK1 inhibitors” (Bioorg Med Chem, 2017).

Holding throughout (type): cell-based
The target in assay [1] is Mitogen-activated protein kinase kinase kinase 1 (Homo sapiens) (UniProt Q13233). The assay is described as follows: Inhibition of MAP3K1 in human SKCO1 cells at 1 uM after 4 hrs using biotin labeled DVKGANLLIDSTGQR probe by mass-spectrometric analysis relative to control.
In assay [2] the target is Mitogen-activated protein kinase kinase kinase kinase 4 (Homo sapiens) (UniProt O95819). The assay is described as follows: Inhibition of ZC1/HGK in human SKCO1 cells at 1 uM after 4 hrs using biotin labeled DIKGQNVLLTENAEVK probe by mass-spectrometric analysis relative to control. The settings on record: pooled result: one value given for 3 cell lines, strains, targets or settings. In a few lines:
(§1)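 Live SK-CO-1 cells exposed to compound at 1 μM or DMSO for 4 h (KiNativ). Lysates then labeled with lysine-reactive ATP/ADP-biotin probe, and probe-labeled kinase peptides quantified by mass spectrometry. Percent inhibition of probe-dependent recovery calculated relative to DMSO-treated cells.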

Assay [3] deals with T1, Serine/threonine-protein kinase LATS1 (Homo sapiens) (UniProt O95835).
T1 sequence (whole entry): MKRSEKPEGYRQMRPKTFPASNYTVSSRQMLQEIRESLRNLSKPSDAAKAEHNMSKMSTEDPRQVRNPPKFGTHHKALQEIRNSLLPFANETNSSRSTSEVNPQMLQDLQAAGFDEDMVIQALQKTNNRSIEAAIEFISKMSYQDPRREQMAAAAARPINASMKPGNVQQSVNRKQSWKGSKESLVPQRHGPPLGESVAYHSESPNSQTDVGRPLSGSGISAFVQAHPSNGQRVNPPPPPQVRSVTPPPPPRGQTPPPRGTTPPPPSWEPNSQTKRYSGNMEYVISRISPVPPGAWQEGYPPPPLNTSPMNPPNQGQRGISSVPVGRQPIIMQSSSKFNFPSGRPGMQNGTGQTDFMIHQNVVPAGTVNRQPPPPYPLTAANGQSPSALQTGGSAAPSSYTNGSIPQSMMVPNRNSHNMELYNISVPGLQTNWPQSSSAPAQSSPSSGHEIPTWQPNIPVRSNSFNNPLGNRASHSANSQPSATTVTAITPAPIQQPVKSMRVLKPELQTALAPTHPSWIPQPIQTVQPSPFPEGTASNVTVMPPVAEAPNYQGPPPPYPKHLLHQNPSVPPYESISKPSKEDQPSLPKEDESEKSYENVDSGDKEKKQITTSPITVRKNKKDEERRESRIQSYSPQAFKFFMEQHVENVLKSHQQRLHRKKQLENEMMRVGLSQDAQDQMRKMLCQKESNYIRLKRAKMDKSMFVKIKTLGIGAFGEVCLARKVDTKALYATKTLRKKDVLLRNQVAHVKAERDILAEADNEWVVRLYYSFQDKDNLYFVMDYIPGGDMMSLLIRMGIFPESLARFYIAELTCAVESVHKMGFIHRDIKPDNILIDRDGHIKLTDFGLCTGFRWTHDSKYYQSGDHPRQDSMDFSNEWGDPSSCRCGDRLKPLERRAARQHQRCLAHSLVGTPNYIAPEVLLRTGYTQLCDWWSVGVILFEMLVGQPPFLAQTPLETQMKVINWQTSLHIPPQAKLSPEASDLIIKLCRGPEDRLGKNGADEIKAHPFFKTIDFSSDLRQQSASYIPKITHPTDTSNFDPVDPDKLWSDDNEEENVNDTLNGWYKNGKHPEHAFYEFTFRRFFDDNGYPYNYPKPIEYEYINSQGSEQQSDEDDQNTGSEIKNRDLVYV
In words: Inhibition of LATS1 in human SKCO1 cells at 1 uM after 4 hrs using biotin labeled ALYATKTLR probe by mass-spectrometric analysis relative to control.

Assay [4] deals with Cyclin-dependent kinase 15 (Homo sapiens) (UniProt Q96Q40). In words: Inhibition of PFTAIRE2 in human SKCO1 cells at 1 uM after 4 hrs using biotin labeled DLKPQNLLISHLGELK probe by mass-spectrometric analysis relative to control. Summed up:
as §1

The target in assay [5] is Tyrosine-protein kinase Fes/Fps (Homo sapiens) (UniProt P07332). The assay is described as follows: Inhibition of FES in human SKCO1 cells at 1 uM after 4 hrs using biotin labeled LRADNTLVAVKSCR probe by mass-spectrometric analysis relative to control.
Assay [6] addresses Ribosomal protein S6 kinase alpha-1 (Homo sapiens) (UniProt Q15418). The assay is described as follows: Inhibition of RSK1 domain1 in human SKCO1 cells at 1 uM after 4 hrs using biotin labeled LTDFGLSKEAIDHEKK probe by mass-spectrometric analysis relative to control. In a few lines: as §1
For assay [7], the target named is Glycogen synthase kinase-3 alpha (Homo sapiens) (UniProt P49840). In words: Inhibition of GSK3A in human SKCO1 cells at 1 uM after 4 hrs using biotin labeled DIKPQNLLVDPDTAVLK probe by mass-spectrometric analysis relative to control.
For assay [8], the target named is Mitogen-activated protein kinase kinase kinase kinase 1 (Homo sapiens) (UniProt Q92918). The assay is described as follows: Inhibition of HPK1 in human SKCO1 cells at 1 uM after 4 hrs using biotin labeled DIKGANILINDAGEVR probe by mass-spectrometric analysis relative to control.
Assay [9] concerns the target Dual specificity mitogen-activated protein kinase kinase 1 (Homo sapiens) (UniProt Q02750). In words: Inhibition of MAP2K1 in human SKCO1 cells at 1 uM after 4 hrs using biotin labeled KLIHLEIKPAIR probe by mass-spectrometric analysis relative to control. The settings on record: pooled result: one value given for 2 cell lines, strains, targets or settings.
Assay [10] addresses Fibroblast growth factor receptor 1 (Homo sapiens) (UniProt P11362). The assay is described as follows: Inhibition of FGFR1 in human SKCO1 cells at 1 uM after 4 hrs using biotin labeled VAVKMLK probe by mass-spectrometric analysis relative to control. The settings on record: pooled result: one value given for 4 cell lines, strains, targets or settings.
Assay [11] addresses Mitogen-activated protein kinase kinase kinase 4 (Homo sapiens) (UniProt Q9Y6R4). In words: Inhibition of MAP3K4 in human SKCO1 cells at 1 uM after 4 hrs using biotin labeled DIKGANIFLTSSGLIK probe by mass-spectrometric analysis relative to control.
Assay [12] has as its target Phosphatidylinositol 4-kinase beta (Homo sapiens) (UniProt Q9UBF8). The assay is described as follows: Inhibition of PI4KB in human SKCO1 cells at 1 uM after 4 hrs using biotin labeled VPHTQAVVLNSKDK probe by mass-spectrometric analysis relative to control. Summed up:
as §1

Assay [13] addresses Serine/threonine-protein kinase 10 (Homo sapiens) (UniProt O94804). The assay is described as follows: Inhibition of LOK in human SKCO1 cells at 1 uM after 4 hrs using biotin labeled DLKAGNVLMTLEGDIR probe by mass-spectrometric analysis relative to control.
Assay [14] has as its target Aurora kinase B (Homo sapiens) (UniProt Q96GD4). The assay is described as follows: Inhibition of AurB in human SKCO1 cells at 1 uM after 4 hrs using biotin labeled SHFIVALKVLFK probe by mass-spectrometric analysis relative to control.
Assay [15] addresses Serine/threonine-protein kinase tousled-like 2 (Homo sapiens) (UniProt Q86UE8). In words: Inhibition of TLK2 in human SKCO1 cells at 1 uM after 4 hrs using biotin labeled YLNEIKPPIIHYDLKPGNILLVNGTACEIK probe by mass-spectrometric analysis relative to control. In a few lines:
as §1

What is called inhibition is the relative decrease from the control value, in per cent.

Fibroblast growth factor receptor 1 (Homo sapiens), sequence (P11362 22-822 limits assumed): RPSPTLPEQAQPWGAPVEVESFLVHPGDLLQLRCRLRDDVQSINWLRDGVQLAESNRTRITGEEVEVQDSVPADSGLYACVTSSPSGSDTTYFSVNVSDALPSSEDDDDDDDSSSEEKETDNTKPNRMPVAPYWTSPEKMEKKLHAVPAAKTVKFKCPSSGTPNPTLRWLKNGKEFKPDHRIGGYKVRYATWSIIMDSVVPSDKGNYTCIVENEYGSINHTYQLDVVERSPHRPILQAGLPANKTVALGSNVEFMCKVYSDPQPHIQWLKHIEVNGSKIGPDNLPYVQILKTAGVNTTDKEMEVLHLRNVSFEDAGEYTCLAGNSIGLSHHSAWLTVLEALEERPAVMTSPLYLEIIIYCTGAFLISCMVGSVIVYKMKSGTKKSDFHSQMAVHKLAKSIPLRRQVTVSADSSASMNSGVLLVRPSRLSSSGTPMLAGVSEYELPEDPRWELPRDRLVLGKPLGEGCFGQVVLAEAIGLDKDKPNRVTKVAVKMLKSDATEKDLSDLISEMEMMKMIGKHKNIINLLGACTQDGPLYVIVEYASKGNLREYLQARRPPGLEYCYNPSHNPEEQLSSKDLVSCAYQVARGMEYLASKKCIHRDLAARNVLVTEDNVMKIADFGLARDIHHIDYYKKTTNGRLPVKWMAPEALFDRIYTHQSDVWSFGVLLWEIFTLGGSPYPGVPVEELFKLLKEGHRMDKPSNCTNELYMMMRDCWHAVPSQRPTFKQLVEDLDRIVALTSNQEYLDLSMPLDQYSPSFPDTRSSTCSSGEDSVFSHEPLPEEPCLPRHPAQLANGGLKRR
Serine/threonine-protein kinase tousled-like 2 (Homo sapiens), sequence (Q86UE8 whole entry, looked up): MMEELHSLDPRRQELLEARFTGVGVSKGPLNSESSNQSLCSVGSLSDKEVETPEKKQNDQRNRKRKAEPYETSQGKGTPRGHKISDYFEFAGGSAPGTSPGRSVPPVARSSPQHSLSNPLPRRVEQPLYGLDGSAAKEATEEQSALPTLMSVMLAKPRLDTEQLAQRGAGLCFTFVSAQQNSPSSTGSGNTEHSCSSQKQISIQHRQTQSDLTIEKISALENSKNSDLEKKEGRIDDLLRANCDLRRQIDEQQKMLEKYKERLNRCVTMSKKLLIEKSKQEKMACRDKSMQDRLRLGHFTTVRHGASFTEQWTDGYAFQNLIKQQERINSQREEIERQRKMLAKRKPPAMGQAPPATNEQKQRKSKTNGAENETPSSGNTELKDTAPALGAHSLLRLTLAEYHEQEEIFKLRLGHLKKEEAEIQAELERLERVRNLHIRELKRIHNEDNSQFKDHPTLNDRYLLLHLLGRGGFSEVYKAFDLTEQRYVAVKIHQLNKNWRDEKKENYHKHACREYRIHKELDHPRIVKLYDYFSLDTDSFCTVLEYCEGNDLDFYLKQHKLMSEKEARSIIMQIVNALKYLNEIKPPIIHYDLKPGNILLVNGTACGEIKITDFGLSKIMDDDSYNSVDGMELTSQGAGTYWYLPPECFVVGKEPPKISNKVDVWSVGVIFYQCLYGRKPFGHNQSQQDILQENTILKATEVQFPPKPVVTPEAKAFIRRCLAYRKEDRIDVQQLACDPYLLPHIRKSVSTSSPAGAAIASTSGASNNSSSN
Tyrosine-protein kinase Fes/Fps (Homo sapiens), sequence (P07332 whole entry, the tested form may be a part): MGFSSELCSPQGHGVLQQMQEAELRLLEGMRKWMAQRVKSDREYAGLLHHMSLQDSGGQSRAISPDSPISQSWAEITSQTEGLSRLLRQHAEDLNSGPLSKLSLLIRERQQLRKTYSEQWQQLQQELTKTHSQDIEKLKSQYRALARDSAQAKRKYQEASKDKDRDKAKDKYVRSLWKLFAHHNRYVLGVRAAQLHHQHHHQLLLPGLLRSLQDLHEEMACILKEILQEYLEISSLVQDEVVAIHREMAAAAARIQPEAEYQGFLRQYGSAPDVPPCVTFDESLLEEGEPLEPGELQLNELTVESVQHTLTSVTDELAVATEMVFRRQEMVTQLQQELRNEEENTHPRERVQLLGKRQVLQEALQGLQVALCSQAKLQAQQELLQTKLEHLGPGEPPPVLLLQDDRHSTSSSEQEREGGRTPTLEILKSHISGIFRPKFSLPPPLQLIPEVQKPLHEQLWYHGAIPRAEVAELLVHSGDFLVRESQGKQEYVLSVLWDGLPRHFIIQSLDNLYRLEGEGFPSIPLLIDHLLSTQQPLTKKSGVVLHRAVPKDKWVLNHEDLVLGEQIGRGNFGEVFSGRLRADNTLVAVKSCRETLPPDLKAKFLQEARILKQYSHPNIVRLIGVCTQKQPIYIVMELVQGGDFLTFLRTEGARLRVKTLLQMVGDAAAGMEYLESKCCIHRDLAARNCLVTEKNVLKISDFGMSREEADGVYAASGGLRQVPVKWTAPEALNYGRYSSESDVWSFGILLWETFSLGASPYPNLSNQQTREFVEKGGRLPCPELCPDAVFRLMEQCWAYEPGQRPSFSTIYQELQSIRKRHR
Serine/threonine-protein kinase 10 (Homo sapiens), sequence (O94804 whole entry, looked up): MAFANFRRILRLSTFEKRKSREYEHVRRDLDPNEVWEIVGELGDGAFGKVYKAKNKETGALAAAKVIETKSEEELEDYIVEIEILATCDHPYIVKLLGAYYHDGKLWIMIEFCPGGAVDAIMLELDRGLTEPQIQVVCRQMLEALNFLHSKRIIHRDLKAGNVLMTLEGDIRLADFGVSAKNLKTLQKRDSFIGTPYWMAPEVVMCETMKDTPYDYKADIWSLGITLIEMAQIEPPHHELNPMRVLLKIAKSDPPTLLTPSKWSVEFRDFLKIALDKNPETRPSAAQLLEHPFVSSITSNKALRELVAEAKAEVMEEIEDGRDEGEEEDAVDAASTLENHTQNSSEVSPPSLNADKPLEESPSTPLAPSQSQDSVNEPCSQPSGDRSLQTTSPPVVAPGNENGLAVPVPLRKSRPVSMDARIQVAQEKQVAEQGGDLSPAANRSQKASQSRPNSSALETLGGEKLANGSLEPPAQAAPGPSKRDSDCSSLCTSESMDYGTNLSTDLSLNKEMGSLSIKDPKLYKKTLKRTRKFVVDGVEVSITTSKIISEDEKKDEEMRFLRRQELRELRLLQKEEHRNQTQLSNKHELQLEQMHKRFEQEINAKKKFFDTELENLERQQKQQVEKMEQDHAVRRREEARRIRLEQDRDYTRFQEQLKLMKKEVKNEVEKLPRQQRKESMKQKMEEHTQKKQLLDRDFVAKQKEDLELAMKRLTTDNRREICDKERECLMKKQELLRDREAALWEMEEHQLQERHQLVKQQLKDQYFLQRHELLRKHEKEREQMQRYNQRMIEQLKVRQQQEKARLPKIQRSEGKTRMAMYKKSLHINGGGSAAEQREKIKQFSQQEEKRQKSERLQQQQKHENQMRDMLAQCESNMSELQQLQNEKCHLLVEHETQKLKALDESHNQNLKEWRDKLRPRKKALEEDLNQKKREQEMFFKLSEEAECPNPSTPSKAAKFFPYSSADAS
Mitogen-activated protein kinase kinase kinase kinase 1 (Homo sapiens), sequence (Q92918 whole entry, looked up): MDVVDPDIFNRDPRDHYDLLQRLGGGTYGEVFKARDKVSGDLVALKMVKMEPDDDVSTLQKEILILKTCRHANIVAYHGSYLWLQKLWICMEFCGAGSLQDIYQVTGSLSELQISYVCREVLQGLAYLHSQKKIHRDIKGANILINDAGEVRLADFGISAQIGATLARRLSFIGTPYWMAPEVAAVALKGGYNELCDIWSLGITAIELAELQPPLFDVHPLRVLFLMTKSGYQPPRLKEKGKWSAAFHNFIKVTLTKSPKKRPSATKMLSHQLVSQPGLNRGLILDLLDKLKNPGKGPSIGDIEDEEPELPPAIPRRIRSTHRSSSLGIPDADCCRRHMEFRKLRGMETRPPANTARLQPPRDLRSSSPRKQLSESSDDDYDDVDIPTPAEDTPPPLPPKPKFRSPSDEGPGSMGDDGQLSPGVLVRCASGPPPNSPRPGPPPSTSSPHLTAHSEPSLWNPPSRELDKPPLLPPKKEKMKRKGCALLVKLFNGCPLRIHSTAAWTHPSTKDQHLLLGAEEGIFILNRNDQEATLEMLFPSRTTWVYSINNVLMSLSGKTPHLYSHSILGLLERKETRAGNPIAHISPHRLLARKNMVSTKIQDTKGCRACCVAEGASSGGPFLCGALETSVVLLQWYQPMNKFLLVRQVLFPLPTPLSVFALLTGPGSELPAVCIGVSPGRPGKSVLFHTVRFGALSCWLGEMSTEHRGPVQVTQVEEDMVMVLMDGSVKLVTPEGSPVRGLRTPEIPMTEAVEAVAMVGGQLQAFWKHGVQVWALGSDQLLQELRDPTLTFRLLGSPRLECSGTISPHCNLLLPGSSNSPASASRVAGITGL
Glycogen synthase kinase-3 alpha (Homo sapiens), sequence (P49840 2-483 limits assumed): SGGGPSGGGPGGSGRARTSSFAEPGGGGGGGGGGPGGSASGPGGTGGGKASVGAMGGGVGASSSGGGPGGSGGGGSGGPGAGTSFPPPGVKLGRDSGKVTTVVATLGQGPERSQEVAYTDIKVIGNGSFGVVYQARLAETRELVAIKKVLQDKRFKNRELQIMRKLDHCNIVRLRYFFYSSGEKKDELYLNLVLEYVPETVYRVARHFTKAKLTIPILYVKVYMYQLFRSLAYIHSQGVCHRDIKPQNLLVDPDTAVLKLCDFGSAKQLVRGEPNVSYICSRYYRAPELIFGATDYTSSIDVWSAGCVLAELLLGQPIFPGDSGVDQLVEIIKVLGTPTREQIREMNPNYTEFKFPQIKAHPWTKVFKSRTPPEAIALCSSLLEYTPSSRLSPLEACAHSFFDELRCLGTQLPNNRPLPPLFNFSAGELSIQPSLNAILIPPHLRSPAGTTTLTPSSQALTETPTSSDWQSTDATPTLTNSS
Aurora kinase B (Homo sapiens), sequence (Q96GD4 whole entry): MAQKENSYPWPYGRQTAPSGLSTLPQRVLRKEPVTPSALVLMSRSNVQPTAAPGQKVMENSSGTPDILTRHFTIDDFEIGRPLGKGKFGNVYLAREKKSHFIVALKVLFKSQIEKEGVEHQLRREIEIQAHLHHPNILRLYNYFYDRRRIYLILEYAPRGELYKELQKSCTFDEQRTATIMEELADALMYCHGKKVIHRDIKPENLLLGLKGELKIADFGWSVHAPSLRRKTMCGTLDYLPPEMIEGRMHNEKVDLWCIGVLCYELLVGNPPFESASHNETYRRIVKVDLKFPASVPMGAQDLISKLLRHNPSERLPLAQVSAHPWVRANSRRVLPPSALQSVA

Consider `C=CC(=O)Nc1ccccc1Oc1nc(Nc2cnn(CCOC)c2)ncc1Cl`, for which the inhibition in assay [1] is 59.7%; in assay [2], 20.9%; in assay [3] it was 5.3%; in assay [4], 22.8%; in assay [5], 13.6%; in assay [6], 33.5%. Moreover, the inhibition in assay [7] worked out at 15.2%; in assay [8], 72.6%; in assay [9], 13.9%; in assay [10], 7.6%; in [11], 12.9%; in assay [12] it was 27.2%. Moreover, the inhibition stood at 11.6% in [13], 65.4% in assay [14] and 3.8% in [15].

`COc1cc(O)c2c(c1)/C=C/C[C@H](O)[C@H](O)C(=O)/C=C\C[C@H](C)OC2=O`: the inhibition in assay [1] was determined as 51.4%; in assay [2] it was 15.1%; in assay [3] it was 9.9%; in assay [4] it was 31.8%; in assay [5], 67.7%; in assay [6] it was 54.5%. Besides, the inhibition in [7] was found to be 4.3%; in assay [8] it was 77.3%; in assay [9], 85.3%; in assay [10] it was 18.4%; in assay [11], 17.8%; in assay [12], 21.8%. The inhibition was 21.4% in assay [13], 58.1% in assay [14] and -1.8% in assay [15].

For the compound `C=CC(=O)Nc1ccccc1Nc1nc(Nc2ccc(N3CCN(C)CC3)cc2)ncc1Cl`, the inhibition amounted to 78.5% in [1]; 6.8% in [2]; 17.5% in assay [3]; 41.5% in assay [4]; 77.3% in assay [5]; 56.2% in assay [6]. Further, the inhibition in [7] is -2.8%; in assay [8], 34.9%; in assay [9], 62.7%; in assay [10], 33.7%; in [11] it was 63.3%; in assay [12], 14.7%. In addition, the inhibition in assay [13] is 40.4%; in assay [14], 94.4%; in assay [15] it was -2.7%.
